Results from ChEMBL document CHEMBL1130667, “Discovery of an imidazopyridine-containing 1,4-benzodiazepine nonpeptide vitronectin receptor (alpha v beta 3) antagonist with efficacy in a restenosis model” (Bioorg Med Chem Lett, 1998).

How the values were obtained:
HEK293 = assay: Antagonistic activity was measured by the adhesion of HEK 293 cells transfected with human alphaV-beta3 to vitronectin-coated plates; assay type: functional, cell-based
Procedure, shortened: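 HEK 293 cells transfected with human αvβ3 are allowed to adhere to vitronectin-coated plates. IC50 comes from two experiments run in triplicate, with an internal reference standard included.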

Integrin alpha-V/beta-3 = Integrin alpha-V/beta-3 (Homo sapiens, UniProt P05106+P06756); assay: Antagonistic activity for human vitronectin receptor (alphaV-beta3) from platelets; assay type: functional
Procedure, shortened: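 Competitive binding to human αvβ3 purified from platelets; a tritiated RGD peptide is the displaced ligand. Ki values are the means of two to three separate experiments, with typical assay variability of ±10%.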

Rattus norvegicus [1] = species: Rattus norvegicus; assay: Compound was measured for in vitro efficacy in blocking vitronectin-induced migration of rat aortic smooth muscle cells (RASMC); assay type: functional, cell-based
[2] = (§1) Plasma clearance was measured in rat; assay type: ADME, organism-based; settings: plasma
Rattus norvegicus [3] = species: Rattus norvegicus; assay: Maximum plasma concentration of compound was measured in rat; assay type: ADME, organism-based; settings: in vivo
[4] = Oral bioavailability in rat; assay type: ADME, organism-based; settings: in vivo
[5] = Biological half-life measured in plasma of rat; assay type: ADME, organism-based
Rattus norvegicus [6] = species: Rattus norvegicus; assay: as §1; assay type: ADME, organism-based; settings: in vivo
[7] = Bioavailability was measured in rat after oral administration; 2-4; assay type: ADME, organism-based; settings: in vivo, read-out: Bioavailabiility
[8] = Biological half-life measured in plasma of rat; 22-25; assay type: ADME, organism-based
[9] = Biological half-life measured in plasma of rat; 9-16; assay type: ADME, organism-based
[10] = Bioavailability was measured in rat after oral administration; 3-7; assay type: ADME, organism-based; settings: in vivo, read-out: Bioavailabiility

Chain of Integrin alpha-V/beta-3 (P05106 27-788 limits assumed): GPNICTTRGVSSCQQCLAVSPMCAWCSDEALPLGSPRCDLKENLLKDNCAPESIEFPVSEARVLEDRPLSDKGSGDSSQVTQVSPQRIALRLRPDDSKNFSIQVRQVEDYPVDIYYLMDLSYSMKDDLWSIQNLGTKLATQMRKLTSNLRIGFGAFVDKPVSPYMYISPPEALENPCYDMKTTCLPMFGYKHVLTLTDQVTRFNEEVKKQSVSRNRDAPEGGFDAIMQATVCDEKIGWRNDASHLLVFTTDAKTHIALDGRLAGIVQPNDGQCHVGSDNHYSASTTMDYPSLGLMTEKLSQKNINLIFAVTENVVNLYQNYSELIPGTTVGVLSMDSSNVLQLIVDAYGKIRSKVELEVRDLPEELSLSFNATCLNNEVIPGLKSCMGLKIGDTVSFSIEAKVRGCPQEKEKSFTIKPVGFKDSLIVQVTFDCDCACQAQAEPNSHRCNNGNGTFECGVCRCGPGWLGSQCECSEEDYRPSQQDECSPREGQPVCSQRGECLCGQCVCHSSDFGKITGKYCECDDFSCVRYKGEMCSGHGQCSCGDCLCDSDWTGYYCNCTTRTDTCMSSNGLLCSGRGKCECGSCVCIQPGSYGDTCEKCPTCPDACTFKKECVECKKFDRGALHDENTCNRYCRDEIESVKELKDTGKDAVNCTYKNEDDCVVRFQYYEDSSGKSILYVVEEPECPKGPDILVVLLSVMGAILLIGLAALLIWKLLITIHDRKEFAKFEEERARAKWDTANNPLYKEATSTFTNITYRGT
Chain of Integrin alpha-V/beta-3 (P06756 31-889 limits assumed): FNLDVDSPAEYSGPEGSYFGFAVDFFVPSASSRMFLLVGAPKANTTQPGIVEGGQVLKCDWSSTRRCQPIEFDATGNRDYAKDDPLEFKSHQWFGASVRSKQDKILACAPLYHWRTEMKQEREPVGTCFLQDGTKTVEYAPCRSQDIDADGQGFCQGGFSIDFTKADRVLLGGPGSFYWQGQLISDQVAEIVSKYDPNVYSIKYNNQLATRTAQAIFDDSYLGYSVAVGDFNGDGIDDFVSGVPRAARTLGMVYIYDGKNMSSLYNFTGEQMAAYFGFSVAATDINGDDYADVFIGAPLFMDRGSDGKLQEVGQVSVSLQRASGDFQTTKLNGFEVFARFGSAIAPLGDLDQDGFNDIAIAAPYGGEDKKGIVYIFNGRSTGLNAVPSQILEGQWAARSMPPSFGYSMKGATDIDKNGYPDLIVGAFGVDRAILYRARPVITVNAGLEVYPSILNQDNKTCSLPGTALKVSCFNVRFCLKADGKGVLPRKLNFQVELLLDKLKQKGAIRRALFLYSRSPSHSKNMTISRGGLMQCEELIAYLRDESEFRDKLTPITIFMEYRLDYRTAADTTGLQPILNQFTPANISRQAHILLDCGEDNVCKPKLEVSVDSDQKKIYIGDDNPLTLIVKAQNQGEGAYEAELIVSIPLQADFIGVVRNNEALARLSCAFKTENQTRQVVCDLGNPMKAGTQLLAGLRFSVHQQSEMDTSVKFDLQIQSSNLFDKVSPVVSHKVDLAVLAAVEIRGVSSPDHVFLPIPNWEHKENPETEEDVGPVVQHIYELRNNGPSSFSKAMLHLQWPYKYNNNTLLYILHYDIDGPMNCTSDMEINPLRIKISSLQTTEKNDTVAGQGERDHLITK
Chain of Integrin alpha-V/beta-3 (P06756 891-1048 limits assumed): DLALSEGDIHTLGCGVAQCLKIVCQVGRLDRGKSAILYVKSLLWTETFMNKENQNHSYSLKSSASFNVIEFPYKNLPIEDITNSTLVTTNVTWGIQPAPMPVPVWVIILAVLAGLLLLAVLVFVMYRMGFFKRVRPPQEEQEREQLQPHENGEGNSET

**Q.** With `CN(Cc1nc2cc[nH]nc-2n1)C(=O)c1ccc2c(c1)CN(C)C(=O)[C@H](CC(=O)O)N2` (racemic) as the compound, how does the IC50 (HEK293) read?
**A.** 1500 nM

**Q.** What about the Ki (Integrin alpha-V/beta-3) of the same compound?
**A.** 19 nM

**Q.** What does the source list for `COCCN1Cc2cc(C(=O)N(C)Cc3nc4ncccc4[nH]3)ccc2N[C@@H](CC(=O)O)C1=O` (racemic)?
**A.** IC50 (Rattus norvegicus [1]): 230 nM; clearance [2]: 31 mL/min/kg; Cmax (Rattus norvegicus [3]): 692 ng/mL; IC50 (HEK293): 500 nM; Ki (Integrin alpha-V/beta-3): 2.5 nM; bioavailability [4]: 4%; half-life [5]: 25 min

**Q.** For `Cc1ccc2[nH]c(CNC(=O)c3ccc4c(c3)CN(Cc3ccccc3)C(=O)[C@H](CC(=O)O)N4)nc2n1` (racemic), which Ki (Integrin alpha-V/beta-3) is on record?
**A.** 60 nM

**Q.** With `Cc1ccc2[nH]c(CN(C)C(=O)c3ccc4c(c3)CN(C)C(=O)[C@H](CC(=O)O)N4)nc2n1` as the compound, how does the IC50 (Rattus norvegicus [1]) read?
**A.** 170 nM

**Q.** And the clearance (Rattus norvegicus [6])?
**A.** 19 mL/min/kg

**Q.** And the clearance [2]?
**A.** 17 mL/min/kg

**Q.** What about the bioavailability [7] of the same compound?
**A.** 4%

**Q.** And the half-life [8]?
**A.** 25 min

**Q.** And the IC50 (HEK293)?
**A.** 450 nM

**Q.** And the Ki (Integrin alpha-V/beta-3)?
**A.** 3 nM

**Q.** For `Cc1ccc2[nH]c(CNC(=O)c3ccc4c(c3)CNC(=O)[C@H](CC(=O)O)N4)nc2n1` (racemic), which IC50 (HEK293) is on record?
**A.** 20000 nM

**Q.** And the Ki (Integrin alpha-V/beta-3)?
**A.** 90 nM

**Q.** With `CN(Cc1nc2ccc[nH]c-2n1)C(=O)c1ccc2c(c1)CN(C)C(=O)[C@H](CC(=O)O)N2` as the compound, how does the IC50 (HEK293) read?
**A.** 270 nM

**Q.** And the Ki (Integrin alpha-V/beta-3)?
**A.** 3 nM

**Q.** Which results are given for `CN(Cc1nc2ccccc2[nH]1)C(=O)c1ccc2c(c1)CN(C)C(=O)[C@H](CC(=O)O)N2`?
**A.** IC50 (Rattus norvegicus [1]): 370 nM; clearance [2]: 35 mL/min/kg; half-life [9]: 16 min; Cmax (Rattus norvegicus [3]): 819 ng/mL; bioavailability [10]: 7%

**Q.** With `Cc1cc(C)c2[nH]c(CN(C)C(=O)c3ccc4c(c3)CN(C)C(=O)[C@H](CC(=O)O)N4)nc2n1` as the compound, how does the Ki (Integrin alpha-V/beta-3) read?
**A.** 710 nM

**Q.** With `CN(Cc1nc2ccc[nH]c-2n1)C(=O)c1ccc2c(c1)CN(CCC(C)(C)C)C(=O)[C@H](CC(=O)O)N2` (racemic) as the compound, how does the IC50 (Rattus norvegicus [1]) read?
**A.** 470 nM

**Q.** And the clearance [2]?
**A.** 55 mL/min/kg

**Q.** And the Cmax (Rattus norvegicus [3])?
**A.** 555 ng/mL

**Q.** What about the IC50 (HEK293) of the same compound?
**A.** 250 nM

**Q.** What about the Ki (Integrin alpha-V/beta-3) of the same compound?
**A.** 2.5 nM

**Q.** And the bioavailability [4]?
**A.** < 1%

**Q.** What about the half-life [5] of the same compound?
**A.** 14 min

**Q.** Which IC50 (HEK293) does the source give for `Cc1ccc2nc(CN(C)C(=O)c3ccc4c(c3)CNC(=O)[C@H](CC(=O)O)N4)nc-2[nH]1` here?
**A.** 2500 nM

**Q.** What about the Ki (Integrin alpha-V/beta-3) of the same compound?
**A.** 10 nM

**Q.** With `Cc1ccc2nc(CNC(=O)c3ccc4c(c3)CN(C)C(=O)[C@H](CC(=O)O)N4)nc-2[nH]1` as the compound, how does the IC50 (Rattus norvegicus [1]) read?
**A.** 1600 nM

**Q.** And the clearance [2]?
**A.** 1.8 mL/min/kg

**Q.** And the IC50 (HEK293)?
**A.** 9000 nM

**Q.** And the Ki (Integrin alpha-V/beta-3)?
**A.** 45 nM

**Q.** And the bioavailability [4]?
**A.** 8%

**Q.** What about the half-life [5] of the same compound?
**A.** 92 min

**Q.** With `CN(Cc1nc2ncncc2[nH]1)C(=O)c1ccc2c(c1)CN(C)C(=O)[C@H](CC(=O)O)N2` as the compound, how does the IC50 (HEK293) read?
**A.** 5000 nM

**Q.** And the Ki (Integrin alpha-V/beta-3)?
**A.** 23 nM

**Q.** Which IC50 (HEK293) does the source give for `COCCN1Cc2cc(C(=O)NCc3nc4ccc(C)[nH]c-4n3)ccc2N[C@@H](CC(=O)O)C1=O` (racemic) here?
**A.** 10000 nM

**Q.** What about the Ki (Integrin alpha-V/beta-3) of the same compound?
**A.** 50 nM

**Q.** For `CC(C)N1Cc2cc(C(=O)N(C)Cc3nc4ncccc4[nH]3)ccc2N[C@@H](CC(=O)O)C1=O` (racemic), which IC50 (HEK293) is on record?
**A.** 2000 nM

**Q.** And the Ki (Integrin alpha-V/beta-3)?
**A.** 4 nM

**Q.** Which IC50 (HEK293) does the source give for `Cc1ccc2nc(CN(C)C(=O)c3ccc4c(c3)CN(Cc3ccccc3)C(=O)[C@H](CC(=O)O)N4)nc-2[nH]1` (racemic) here?
**A.** 160 nM

**Q.** And the Ki (Integrin alpha-V/beta-3)?
**A.** 13 nM
